These results are taken from ChEMBL document CHEMBL4400539, “Discovery of a Novel Chemotype of Histone Lysine Methyltransferase EHMT1/2 (GLP/G9a) Inhibitors: Rational Design, Synthesis, Biological Evaluation, and Co-crystal Structure” (J Med Chem, 2019).

As usually defined, the inhibition is the relative decrease from the control value, in per cent. By IC50 is commonly meant the concentration that inhibits the measured activity by half. One may read the Kd as a measure of binding affinity in units of concentration. The low end stands for higher affinity, the high end for lower affinity.

Series [1] concerns the target T1, Histone-lysine N-methyltransferase EHMT2 (Homo sapiens) (UniProt Q96KQ7).
T1 sequence (whole entry): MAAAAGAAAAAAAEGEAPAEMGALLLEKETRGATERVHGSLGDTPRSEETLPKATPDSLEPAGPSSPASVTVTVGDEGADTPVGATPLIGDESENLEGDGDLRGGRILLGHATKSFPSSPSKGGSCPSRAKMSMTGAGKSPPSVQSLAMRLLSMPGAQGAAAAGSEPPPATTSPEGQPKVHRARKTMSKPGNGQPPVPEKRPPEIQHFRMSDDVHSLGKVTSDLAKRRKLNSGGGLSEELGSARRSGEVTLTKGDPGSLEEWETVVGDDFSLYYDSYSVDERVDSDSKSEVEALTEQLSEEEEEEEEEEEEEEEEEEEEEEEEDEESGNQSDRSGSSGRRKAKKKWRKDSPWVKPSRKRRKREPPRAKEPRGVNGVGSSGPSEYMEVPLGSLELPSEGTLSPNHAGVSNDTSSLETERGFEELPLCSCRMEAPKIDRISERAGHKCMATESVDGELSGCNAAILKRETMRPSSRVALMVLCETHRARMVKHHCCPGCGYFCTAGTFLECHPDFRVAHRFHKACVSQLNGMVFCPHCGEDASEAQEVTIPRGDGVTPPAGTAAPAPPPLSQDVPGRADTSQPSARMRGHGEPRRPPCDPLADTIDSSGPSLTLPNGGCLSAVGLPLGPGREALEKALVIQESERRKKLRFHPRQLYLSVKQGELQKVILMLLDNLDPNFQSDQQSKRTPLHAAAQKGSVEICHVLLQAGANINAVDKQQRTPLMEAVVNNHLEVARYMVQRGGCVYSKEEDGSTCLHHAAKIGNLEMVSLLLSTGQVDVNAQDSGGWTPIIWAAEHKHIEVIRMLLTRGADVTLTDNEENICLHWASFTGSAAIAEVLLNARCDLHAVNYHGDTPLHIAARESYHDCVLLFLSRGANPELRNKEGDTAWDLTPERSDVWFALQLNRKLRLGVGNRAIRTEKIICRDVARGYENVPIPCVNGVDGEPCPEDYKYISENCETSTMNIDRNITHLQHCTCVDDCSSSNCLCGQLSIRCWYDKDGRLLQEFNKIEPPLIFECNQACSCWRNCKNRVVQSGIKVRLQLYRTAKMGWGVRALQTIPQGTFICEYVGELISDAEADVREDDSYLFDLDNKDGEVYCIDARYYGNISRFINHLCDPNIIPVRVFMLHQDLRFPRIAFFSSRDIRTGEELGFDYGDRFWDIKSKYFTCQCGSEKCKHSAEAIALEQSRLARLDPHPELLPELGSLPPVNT
Briefly: Inhibition of recombinant human G9a at 10 uM using biotinylated-Histone H3 peptide (1 to 21 residues) after 30 mins by AlphaLISA assay relative to control. In short, it runs like this:
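G9a AlphaLISA at fixed 10 or 25 μM compound: human recombinant G9a 1 nM, 30 min preincubation, then biotinylated H3(1–21) 100 nM plus SAM 15 μM for 30 min at room temperature, pH 8.8 Tris buffer with 0.01% Tween-20; anti-H3K9me2 acceptor and streptavidin donor beads; percent of DMSO control.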

Series [2] in a line: Cytotoxicity against human U343MG cells assessed as reduction in cell viability up to 5 uM after 72 hrs by MTT assay. The format is cell-based. The essentials: (§1)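 MCF-7, MDA-MB-231 and U-343 cells exposed 24, 48 and 72 h to 0.05, 0.5, 5 and 50 μM compound; viability by MTT reduction to formazan versus vehicle; mean ± SD of at least three independent experiments.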
In general terms: Tetrazolium assays rely on reduction of a dye to a coloured formazan, in cell work by metabolically active cells.

The target of series [3] is DNA (cytosine-5)-methyltransferase 1 (Homo sapiens, UniProt P26358). Briefly: Inhibition of N-terminal GST-tagged recombinant full length human DNMT1 (2 to 1632 residues) using poly(dI-dC)):poly(dI-dC) as substrate preincubated for 20 mins followed by [3H]-SAM and measured after 60 mins by scintillation counting.
DNA (cytosine-5)-methyltransferase 1, sequence (P26358 whole entry, the tested form may be a part): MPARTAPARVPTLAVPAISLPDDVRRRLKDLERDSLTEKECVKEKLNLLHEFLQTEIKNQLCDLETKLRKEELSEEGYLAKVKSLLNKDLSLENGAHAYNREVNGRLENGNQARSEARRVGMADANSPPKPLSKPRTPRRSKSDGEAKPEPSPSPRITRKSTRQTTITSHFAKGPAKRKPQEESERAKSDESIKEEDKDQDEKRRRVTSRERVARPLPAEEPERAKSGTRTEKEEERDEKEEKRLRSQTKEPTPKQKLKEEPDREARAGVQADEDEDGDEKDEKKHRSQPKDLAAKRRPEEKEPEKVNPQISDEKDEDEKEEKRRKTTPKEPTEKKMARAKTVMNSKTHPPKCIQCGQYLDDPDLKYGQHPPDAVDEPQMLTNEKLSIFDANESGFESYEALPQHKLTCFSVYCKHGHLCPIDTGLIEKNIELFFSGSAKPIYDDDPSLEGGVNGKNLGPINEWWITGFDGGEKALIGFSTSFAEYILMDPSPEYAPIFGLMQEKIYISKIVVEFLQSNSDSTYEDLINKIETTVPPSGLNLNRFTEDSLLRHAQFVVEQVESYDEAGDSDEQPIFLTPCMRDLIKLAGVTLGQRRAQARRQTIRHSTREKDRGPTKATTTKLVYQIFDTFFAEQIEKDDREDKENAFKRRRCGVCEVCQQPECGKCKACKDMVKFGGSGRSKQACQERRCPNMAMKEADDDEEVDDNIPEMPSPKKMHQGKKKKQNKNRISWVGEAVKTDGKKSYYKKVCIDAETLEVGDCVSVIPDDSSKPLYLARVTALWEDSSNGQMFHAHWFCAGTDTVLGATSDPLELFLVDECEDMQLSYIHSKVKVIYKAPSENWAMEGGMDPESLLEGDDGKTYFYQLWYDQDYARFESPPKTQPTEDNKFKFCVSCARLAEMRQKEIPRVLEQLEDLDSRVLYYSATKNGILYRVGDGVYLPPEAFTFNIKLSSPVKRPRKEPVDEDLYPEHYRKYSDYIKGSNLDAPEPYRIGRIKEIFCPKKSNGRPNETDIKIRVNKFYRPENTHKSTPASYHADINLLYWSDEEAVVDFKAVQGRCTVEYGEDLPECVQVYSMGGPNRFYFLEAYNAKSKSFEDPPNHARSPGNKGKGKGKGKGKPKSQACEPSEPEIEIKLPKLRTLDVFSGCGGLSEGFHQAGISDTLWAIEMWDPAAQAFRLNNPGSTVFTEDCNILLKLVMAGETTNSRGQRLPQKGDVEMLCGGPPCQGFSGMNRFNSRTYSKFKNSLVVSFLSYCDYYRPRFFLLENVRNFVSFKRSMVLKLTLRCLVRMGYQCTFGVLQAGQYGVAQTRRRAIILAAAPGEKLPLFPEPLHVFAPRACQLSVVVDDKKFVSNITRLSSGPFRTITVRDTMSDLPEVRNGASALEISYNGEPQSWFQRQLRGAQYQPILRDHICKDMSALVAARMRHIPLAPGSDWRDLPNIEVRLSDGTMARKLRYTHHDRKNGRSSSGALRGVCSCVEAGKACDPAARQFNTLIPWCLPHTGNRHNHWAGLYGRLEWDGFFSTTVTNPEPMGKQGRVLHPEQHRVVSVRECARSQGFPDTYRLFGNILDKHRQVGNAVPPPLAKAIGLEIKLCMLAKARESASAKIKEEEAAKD
Series [4] deals with T2, Lysine-specific demethylase 4A (Homo sapiens) (UniProt O75164).
T2 sequence (whole entry): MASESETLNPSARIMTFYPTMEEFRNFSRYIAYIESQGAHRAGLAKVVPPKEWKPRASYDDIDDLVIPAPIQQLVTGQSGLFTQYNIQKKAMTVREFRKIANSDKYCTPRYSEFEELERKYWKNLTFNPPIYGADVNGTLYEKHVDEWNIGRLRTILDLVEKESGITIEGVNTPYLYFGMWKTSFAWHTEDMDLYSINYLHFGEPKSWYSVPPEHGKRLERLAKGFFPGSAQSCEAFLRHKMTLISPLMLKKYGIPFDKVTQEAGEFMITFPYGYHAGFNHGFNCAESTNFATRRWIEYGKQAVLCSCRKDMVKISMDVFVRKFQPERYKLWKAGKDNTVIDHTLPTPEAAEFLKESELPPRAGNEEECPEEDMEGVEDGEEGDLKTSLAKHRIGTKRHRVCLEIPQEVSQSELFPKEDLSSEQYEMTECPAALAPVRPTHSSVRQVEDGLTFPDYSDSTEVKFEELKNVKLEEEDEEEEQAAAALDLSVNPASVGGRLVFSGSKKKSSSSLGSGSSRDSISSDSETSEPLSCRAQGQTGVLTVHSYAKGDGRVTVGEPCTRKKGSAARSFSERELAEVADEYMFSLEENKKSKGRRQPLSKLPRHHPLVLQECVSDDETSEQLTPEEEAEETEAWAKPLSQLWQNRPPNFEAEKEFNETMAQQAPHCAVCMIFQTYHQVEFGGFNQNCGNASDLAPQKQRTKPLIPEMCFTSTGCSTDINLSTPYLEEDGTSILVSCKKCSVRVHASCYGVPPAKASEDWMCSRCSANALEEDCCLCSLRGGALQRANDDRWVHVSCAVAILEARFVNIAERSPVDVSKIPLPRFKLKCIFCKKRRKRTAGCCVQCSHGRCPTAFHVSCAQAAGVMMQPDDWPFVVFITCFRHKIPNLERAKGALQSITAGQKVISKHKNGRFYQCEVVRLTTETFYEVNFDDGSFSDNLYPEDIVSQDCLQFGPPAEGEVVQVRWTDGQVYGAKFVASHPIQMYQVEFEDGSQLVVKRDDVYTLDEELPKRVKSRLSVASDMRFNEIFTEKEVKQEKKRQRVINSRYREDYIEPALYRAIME
Kind of series: Inhibition of recombinant human JMJD2A at 10 to 25 uM using biotinylated-Histone H3 peptide (1 to 21 residues) as substrate preincubated for 30 mins followed by substrate addition and measured after 60 mins in presence of SAM by AlphaLISA assay relative to control.

Series [5] concerns the target T3, Histone-lysine N-methyltransferase EHMT2 (Homo sapiens, UniProt Q96KQ7).
T3 sequence (Q96KQ7 whole entry): T1 sequence (whole entry)
Briefly: Binding affinity to human His-tagged G9a expressed in Escherichia coli Rosetta (DE3) after 30 mins by MST binding assay.

Series [6] deals with MCF7. Kind of series: Cytotoxicity against human MCF7 cells assessed as reduction in cell viability at 0.05 to 50 uM after 24 hrs by MTT assay. The format is cell-based. The note with it: mcf7, 24 h. The essentials:
as §1

Series [7] concerns the target T1, Histone-lysine N-methyltransferase EHMT2 (Homo sapiens).

Activity calls are given as the source filed them. The calls are words filed in the database; no cut-off is given here.

`COc1cc2c(cc1OCCCN1CCCC1)N=C(C1CCCCC1)CN=C2NC1CCN(C(C)C)CC1`: the inhibition in series [1] was determined as 97%. The Activity result in series [2] and in series [6] was “Non-Toxic” in each case. Further, the IC50 in series [3] was 3100 nM. Moreover, the inhibition result in series [4] is “inactive”. This compound returned a Kd in series [5] of 1130 nM. In series [7], this compound showed a Ka of 550.
